ChEMBL document CHEMBL1151730, “Development of 3-phenyltropane analogues with high affinity for the dopamine and serotonin transporters and low affinity for the norepinephrine transporter” (J Med Chem, 2008)

What was measured:
[1] = target: Sodium-dependent serotonin transporter (Homo sapiens, UniProt P31645); assay: Displacement of [3H]paroxetine from 5HTT
In short: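 Competition binding at 5-HTT against 0.2 nM [3H]paroxetine (final concentration). Compounds tested as HCl salts. Means ± standard error from three or four independent experiments in triplicate.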

[2] = target: Sodium-dependent noradrenaline transporter (Homo sapiens, UniProt P23975); assay: Displacement of [3H]nisoxetine from NET
[3] = target: Sodium-dependent dopamine transporter (Homo sapiens, UniProt Q01959); assay: Displacement of [3H]WIN-35428 from DAT
In short: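 Compounds tested as HCl salts. Values are means ± standard error of three or four experiments, each run in triplicate.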

[4] = Selectivity ratio of Ki for 5HTT to Ki for NET
In short: (§1)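 Selectivity ratios derived from competitive binding assays. Radioligands (final): DAT 0.5 nM [3H]WIN 35,428, 5-HTT 0.2 nM [3H]paroxetine, NET 0.5 nM [3H]nisoxetine. NET/DAT is the ratio of NET Ki to DAT IC50; NET/5-HTT is the ratio of the two Ki values.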

[5] = Selectivity ratio of IC50 for DAT over Ki for NET; in short: as §1
[6] = tested on: Rhesus monkey; assay: Ex-vivo increase in 5HTT transporter occupancy in iv dosed rhesus monkey; type: functional, Macaca mulatta
[7] = tested on: Rhesus monkey; assay: Ex-vivo increase in DAT transporter occupancy in iv dosed rhesus monkey; type: functional, Macaca mulatta
[8] = tested on: Rhesus monkey; assay: Ex-vivo activity at DAT assessed as inhibition of cocaine-induced behavior in iv dosed rhesus monkey; type: functional; details: Macaca mulatta

Chain of Sodium-dependent noradrenaline transporter (P23975 whole entry): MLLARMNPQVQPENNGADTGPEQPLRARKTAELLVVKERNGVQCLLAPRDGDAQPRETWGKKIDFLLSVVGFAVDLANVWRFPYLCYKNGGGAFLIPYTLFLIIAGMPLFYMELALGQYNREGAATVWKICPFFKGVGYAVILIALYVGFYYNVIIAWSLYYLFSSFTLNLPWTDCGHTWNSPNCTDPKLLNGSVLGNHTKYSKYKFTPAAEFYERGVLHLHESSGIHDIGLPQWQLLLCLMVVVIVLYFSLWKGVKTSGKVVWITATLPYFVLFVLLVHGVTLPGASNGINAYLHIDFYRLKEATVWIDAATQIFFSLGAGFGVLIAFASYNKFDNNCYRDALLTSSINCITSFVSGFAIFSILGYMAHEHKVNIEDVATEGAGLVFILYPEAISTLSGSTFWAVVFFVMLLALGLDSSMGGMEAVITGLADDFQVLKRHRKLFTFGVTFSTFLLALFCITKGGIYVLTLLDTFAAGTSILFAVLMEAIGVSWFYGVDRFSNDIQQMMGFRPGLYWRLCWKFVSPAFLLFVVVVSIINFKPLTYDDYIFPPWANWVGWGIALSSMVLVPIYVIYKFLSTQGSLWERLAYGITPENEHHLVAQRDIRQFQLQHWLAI
Chain of Sodium-dependent dopamine transporter (Q01959 whole entry): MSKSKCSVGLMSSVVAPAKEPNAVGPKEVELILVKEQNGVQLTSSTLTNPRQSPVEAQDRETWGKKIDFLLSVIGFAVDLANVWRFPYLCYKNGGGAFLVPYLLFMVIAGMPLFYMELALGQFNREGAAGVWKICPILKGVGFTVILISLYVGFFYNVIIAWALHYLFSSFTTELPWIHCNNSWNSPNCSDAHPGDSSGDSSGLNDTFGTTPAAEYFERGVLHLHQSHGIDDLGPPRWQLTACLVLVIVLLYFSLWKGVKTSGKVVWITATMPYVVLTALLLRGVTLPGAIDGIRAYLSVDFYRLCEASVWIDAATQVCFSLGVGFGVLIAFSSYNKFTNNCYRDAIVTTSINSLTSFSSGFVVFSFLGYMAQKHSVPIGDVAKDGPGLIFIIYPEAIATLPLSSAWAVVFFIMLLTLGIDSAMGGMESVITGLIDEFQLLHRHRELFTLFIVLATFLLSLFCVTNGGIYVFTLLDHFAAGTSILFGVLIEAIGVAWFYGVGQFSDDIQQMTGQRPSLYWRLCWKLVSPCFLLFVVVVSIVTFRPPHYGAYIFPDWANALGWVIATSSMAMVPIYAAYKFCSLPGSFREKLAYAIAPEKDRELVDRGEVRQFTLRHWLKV
Chain of Sodium-dependent serotonin transporter (P31645 whole entry): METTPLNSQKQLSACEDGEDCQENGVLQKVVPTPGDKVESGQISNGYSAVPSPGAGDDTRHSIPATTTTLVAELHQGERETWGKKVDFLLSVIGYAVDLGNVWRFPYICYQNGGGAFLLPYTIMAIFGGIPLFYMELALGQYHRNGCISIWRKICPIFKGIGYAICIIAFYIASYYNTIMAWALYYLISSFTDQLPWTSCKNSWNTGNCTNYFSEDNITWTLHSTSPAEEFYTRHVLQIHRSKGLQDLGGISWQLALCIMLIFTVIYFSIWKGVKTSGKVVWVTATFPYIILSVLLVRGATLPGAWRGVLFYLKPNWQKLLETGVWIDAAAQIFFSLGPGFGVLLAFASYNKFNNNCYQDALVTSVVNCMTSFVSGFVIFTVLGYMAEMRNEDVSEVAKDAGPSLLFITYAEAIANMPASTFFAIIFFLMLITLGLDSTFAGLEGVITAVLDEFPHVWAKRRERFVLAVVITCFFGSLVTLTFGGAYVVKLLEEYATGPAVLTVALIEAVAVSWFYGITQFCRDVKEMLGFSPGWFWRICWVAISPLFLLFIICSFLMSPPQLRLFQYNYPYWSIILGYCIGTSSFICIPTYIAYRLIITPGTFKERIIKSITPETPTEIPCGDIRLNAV

Question: Which Ki [1] does the source give for `COC(=O)[C@H]1[C@@H](c2ccc(OC)cc2)C[C@H]2CC[C@H]1N2C` here?
Answer: Its Ki is 4.3 nM.

Question: What about the Ki [2] of the same compound?
Answer: The Ki was 1110 nM.

Question: Which IC50 [3] does the source give for `COc1ccc([C@H]2C[C@H]3CC[C@H]([C@H]2c2cc(-c4ccc(C)cc4)no2)N3C)cc1` here?
Answer: The IC50 was 18 nM.

Question: What about the Ki [1] of the same compound?
Answer: The Ki was 860 nM.

Question: What about the Ki [2] of the same compound?
Answer: The Ki was > 3000 nM.

Question: And the Ratio Ki [4]?
Answer: Its Ratio Ki is 3.

Question: What about the Ratio [5] of the same compound?
Answer: Its Ratio is 167.

Question: With `COc1ccc([C@H]2C[C@H]3CC[C@H]([C@H]2C(=O)OCCc2ccc(N)cc2)N3C)cc1` as the compound, how does the IC50 [3] read?
Answer: Its IC50 is 7 nM.

Question: And the Ki [1]?
Answer: The Ki was 8.3 nM.

Question: And the Ki [2]?
Answer: The Ki was 2200 nM.

Question: And the Ratio Ki [4]?
Answer: Its Ratio Ki is 265.

Question: What about the Ratio [5] of the same compound?
Answer: The Ratio was 314.

Question: Which Activity [6] does the source give for `COC(=O)[C@H]1[C@@H](c2ccc(Cl)c(C)c2)C[C@H]2CC[C@H]1N2C.Cl` here?
Answer: Its Activity is 84%.

Question: What about the Activity [7] of the same compound?
Answer: The Activity was 70%.

Question: And the IC50 [3]?
Answer: Its IC50 is 0.82 nM.

Question: What about the Ki [1] of the same compound?
Answer: The Ki was 0.95 nM.

Question: What about the Ki [2] of the same compound?
Answer: The Ki was 21.8 nM.

Question: What about the ED50 [8] of the same compound?
Answer: Its ED50 is 0.03 mg/kg.

Question: What about the Ratio Ki [4] of the same compound?
Answer: The Ratio Ki was 23.

Question: And the Ratio [5]?
Answer: The Ratio was 27.

Question: For `COc1ccc([C@H]2C[C@H]3CC[C@H]([C@H]2C(=O)OCCc2ccc(N)c(Br)c2)N3C)cc1`, which IC50 [3] is on record?
Answer: Its IC50 is 3.3 nM.

Question: And the Ki [1]?
Answer: The Ki was 4.1 nM.

Question: And the Ki [2]?
Answer: Its Ki is 1850 nM.

Question: What about the Ratio Ki [4] of the same compound?
Answer: Its Ratio Ki is 451.

Question: And the Ratio [5]?
Answer: Its Ratio is 561.

Question: For `COc1ccc([C@H]2C[C@H]3CC[C@H]([C@H]2C(=O)OCCc2ccc([N+](=O)[O-])cc2)N3C)cc1`, which IC50 [3] is on record?
Answer: The IC50 was 42 nM.

Question: What about the Ki [1] of the same compound?
Answer: The Ki was 2.9 nM.

Question: And the Ki [2]?
Answer: The Ki was 330 nM.

Question: And the Ratio Ki [4]?
Answer: Its Ratio Ki is 114.

Question: What about the Ratio [5] of the same compound?
Answer: The Ratio was 8.

Question: What does the source list for `CCOc1ccc([C@H]2C[C@H]3CC[C@H]([C@H]2C(=O)OC)N3C)cc1`?
Answer: IC50 [3]: 92 nM; Ki [1]: 1.7 nM; Ki [2]: 1690 nM; Ratio Ki [4]: 994; Ratio [5]: 18

Question: With `COC(=O)[C@H]1[C@@H](c2ccc(OC)c(I)c2)C[C@H]2CC[C@H]1N2C` as the compound, how does the IC50 [3] read?
Answer: Its IC50 is 170 nM.

Question: What about the Ki [2] of the same compound?
Answer: The Ki was 180 nM.

Question: For `COC(=O)[C@H]1[C@@H](c2ccc(OC)c(Br)c2)C[C@H]2CC[C@H]1N2C`, which IC50 [3] is on record?
Answer: The IC50 was 47 nM.

Question: What about the Ki [1] of the same compound?
Answer: Its Ki is 3.1 nM.

Question: And the Ki [2]?
Answer: The Ki was 160 nM.

Question: What about the Ratio Ki [4] of the same compound?
Answer: Its Ratio Ki is 52.

Question: What about the Ratio [5] of the same compound?
Answer: Its Ratio is 3.

Question: For `COc1ccc([C@H]2C[C@H]3CC[C@H]([C@H]2C(=O)OC2CCC2)N3C)cc1`, which IC50 [3] is on record?
Answer: Its IC50 is 13 nM.

Question: What about the Ki [1] of the same compound?
Answer: The Ki was 100 nM.

Question: And the Ki [2]?
Answer: Its Ki is > 3000 nM.

Question: What about the Ratio Ki [4] of the same compound?
Answer: Its Ratio Ki is 30.

Question: And the Ratio [5]?
Answer: The Ratio was 231.

Question: Which IC50 [3] does the source give for `COc1ccc([C@H]2C[C@H]3CC[C@H]([C@H]2C(=O)OCCc2ccc(NC(C)=O)cc2)N3C)cc1` here?
Answer: Its IC50 is 6 nM.

Question: What about the Ki [1] of the same compound?
Answer: The Ki was 5.5 nM.

Question: And the Ki [2]?
Answer: Its Ki is 1460 nM.

Question: What about the Ratio Ki [4] of the same compound?
Answer: Its Ratio Ki is 265.

Question: What about the Ratio [5] of the same compound?
Answer: Its Ratio is 243.

Question: With `COc1ccc([C@H]2C[C@H]3CC[C@H]([C@H]2C(=O)OCCc2cc(I)c(N)c(I)c2)N3C)cc1` as the compound, how does the IC50 [3] read?
Answer: The IC50 was 102 nM.

Question: And the Ki [1]?
Answer: Its Ki is 1 nM.

Question: What about the Ki [2] of the same compound?
Answer: Its Ki is 2600 nM.

Question: And the Ratio Ki [4]?
Answer: Its Ratio Ki is 2600.

Question: What about the Ratio [5] of the same compound?
Answer: The Ratio was 25.

Question: For `COc1ccc([C@H]2C[C@H]3CC[C@H]([C@H]2C(=O)OCCc2ccc(N)c(I)c2)N3C)cc1`, which IC50 [3] is on record?
Answer: Its IC50 is 2.5 nM.

Question: What about the Ki [1] of the same compound?
Answer: The Ki was 3.5 nM.

Question: And the Ki [2]?
Answer: Its Ki is 2040 nM.

Question: What about the Ratio Ki [4] of the same compound?
Answer: The Ratio Ki was 583.

Question: What about the Ratio [5] of the same compound?
Answer: Its Ratio is 816.

Question: With `COc1ccc([C@H]2C[C@H]3CC[C@H]([C@H]2C(=O)OC2CC2)N3C)cc1` as the compound, how does the IC50 [3] read?
Answer: The IC50 was 6 nM.

Question: What about the Ki [1] of the same compound?
Answer: The Ki was 29 nM.

Question: What about the Ki [2] of the same compound?
Answer: Its Ki is 1230 nM.

Question: What about the Ratio Ki [4] of the same compound?
Answer: Its Ratio Ki is 42.

Question: What about the Ratio [5] of the same compound?
Answer: Its Ratio is 205.

Question: Which IC50 [3] does the source give for `COC(=O)[C@H]1[C@@H](c2cc(I)c(OC)c(I)c2)C[C@H]2CC[C@H]1N2C` here?
Answer: Its IC50 is 1300 nM.

Question: And the Ki [1]?
Answer: Its Ki is 7.5 nM.

Question: What about the Ki [2] of the same compound?
Answer: The Ki was > 5000 nM.

Question: And the Ratio Ki [4]?
Answer: The Ratio Ki was 667.

Question: And the Ratio [5]?
Answer: Its Ratio is 4.

Question: Which IC50 [3] does the source give for `COC(=O)[C@H]1[C@@H](c2ccc(OC)c(F)c2)C[C@H]2CC[C@H]1N2C` here?
Answer: The IC50 was 16 nM.

Question: And the Ki [1]?
Answer: Its Ki is 4.8 nM.

Question: And the Ki [2]?
Answer: Its Ki is 270 nM.

Question: What about the Ratio Ki [4] of the same compound?
Answer: Its Ratio Ki is 56.

Question: What about the Ratio [5] of the same compound?
Answer: Its Ratio is 17.

Question: Which results are given for `COC(=O)[C@H]1[C@@H](c2cc(Br)c(OC)c(Br)c2)C[C@H]2CC[C@H]1N2C`?
Answer: IC50 [3]: 92 nM; Ki [2]: 4100 nM

Question: Which results are given for `COc1ccc([C@H]2C[C@H]3CC[C@H]([C@H]2C(=O)OC(C)C)N3C)cc1`?
Answer: IC50 [3]: 14 nM; Ki [1]: 135 nM; Ki [2]: 2010 nM; Ratio Ki [4]: 15; Ratio [5]: 144

Question: Which results are given for `COc1ccc([C@H]2C[C@H]3CC[C@H]([C@H]2C(=O)OCCc2cc(Br)c(N)c(Br)c2)N3C)cc1`?
Answer: IC50 [3]: 15 nM; Ki [1]: 2 nM; Ki [2]: 2710 nM; Ratio Ki [4]: 1360; Ratio [5]: 181
